# Assay outcomes (PubChem)
# This is a sample that favours compounds with a hit; in the whole collection about 2.5% have one here.
# PglD inh – inhibitors of Campylobacter jejuni PglD acetyltransferase. purified PglD enzyme, DTNB colorimetric CoA detection. inhibition, % at 12.5 µM. actives 0.098% (n = 360,000). AID 602405; in the data active = inhibition above about 16%, passing the limit was not always enough; inconclusive = no clear call, values can overlap the other calls
# ERAP1 HTS inh – ERAP1 (human) enzyme inhibition; actives 0.15% (n = 340,000); inhibition, % at 10.7 µM; AID 652197; recombinant ERAP1, Leu-AMC fluorescence, 60 min; Q9NZ08;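 active = mean replicate inhibition of at least 30%, or all replicates individually reaching that 30% level; inactive = mean below 30% and not every replicate reaching it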
# DENV2 CPE rescue – inhibitors of DENV2 cytopathic effect; DENV2-infected cells, cytopathic effect rescue, plate reader; CPE inhibition, % at 9.99 µM; actives 1.7% (n = 350,000); in the data active = CPE inhibition above about 20%, passing the limit was not always enough; inconclusive = no clear call, values can overlap the other calls; tested in BHK-21 cells
# SIRT5 inh – inhibitors of human sirtuin-5 desuccinylase | Q9NXA8 | Purified SirT5, succinyl-peptide AMC, trypsin-coupled fluorescence | inhibition, % at 15 µM | actives 1.1% (n = 330,000); in the data active = inhibition above about 15%; inconclusive = no clear call, values can overlap the other calls
# E-sel inducer – induces E-selectin expression in human endothelial cells | HUVEC E-selectin immunofluorescence imaging; normalized: neutral wells 0, TNF-alpha wells 100 | P16581 | actives 0.37% (n = 260,000) | activation, % at 7.58 µM;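 active = mean E-selectin-positive cell signal at least 10% of the positive control, reached in at least 60% of replicates, without over 20% cell loss; inconclusive = no rule given, readout overlaps actives, possibly toxicity-flagged; inactive = the rest, including those meeting only one limit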
# Target sequence (P16581 whole entry, looked up): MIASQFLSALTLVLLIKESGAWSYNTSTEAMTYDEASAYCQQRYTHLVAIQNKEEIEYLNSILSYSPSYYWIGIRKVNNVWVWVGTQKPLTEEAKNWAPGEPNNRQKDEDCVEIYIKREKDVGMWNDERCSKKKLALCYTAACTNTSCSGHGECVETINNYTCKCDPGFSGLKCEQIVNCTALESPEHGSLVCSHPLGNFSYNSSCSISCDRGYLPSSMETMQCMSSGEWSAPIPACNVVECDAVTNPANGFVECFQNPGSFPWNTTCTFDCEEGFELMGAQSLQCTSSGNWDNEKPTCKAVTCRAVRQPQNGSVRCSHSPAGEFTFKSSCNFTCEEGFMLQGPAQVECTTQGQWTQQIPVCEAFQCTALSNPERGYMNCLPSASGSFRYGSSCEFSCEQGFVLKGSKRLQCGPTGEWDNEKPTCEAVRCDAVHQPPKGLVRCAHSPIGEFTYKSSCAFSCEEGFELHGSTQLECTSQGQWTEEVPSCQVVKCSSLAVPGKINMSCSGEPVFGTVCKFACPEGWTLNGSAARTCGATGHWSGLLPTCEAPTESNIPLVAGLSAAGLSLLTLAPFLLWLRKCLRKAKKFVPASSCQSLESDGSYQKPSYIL
#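 Test system – human umbilical vein endothelial cells (HUVEC), E-selectin induction · Input – 3,000 HUVEC seeded per well · Buffer or medium – EGM-2, gelatin · Compound dosing – single-point compound dose · Detection – immunofluorescence imaging · Measure – percent E-selectin-positive cells · Controls – TNF-alpha high, DMSO low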
# Numbers stand for hits; - = inactive; ? = inconclusive; . = no result shown.
SMILES,PglD inh,ERAP1 HTS inh,DENV2 CPE rescue,SIRT5 inh,E-sel inducer
COCCn1c(=O)[nH]c(=O)c2c1nc(-c1ccc(-c3ccc(Cl)cc3[N+](=O)[O-])o1)n2Cc1ccccc1,.,-,-,-,.
Cc1[nH]n(C(N)=S)c(=O)c1N=Nc1ccc([N+](=O)[O-])cc1Cl,-,-,-,-,-
Cc1sc(NC(=O)CSc2nnnn2C)c(C#N)c1C,-,-,.,-,.
COc1ccc(NC(=O)/C=C/c2ccc(OC(F)F)cc2)cn1,-,-,?,-,-
Cc1ccc(S(=O)(=O)N(C)C[C@H]2Oc3ccc(NC(=O)NC4CCCCC4)cc3C(=O)N([C@H](C)CO)C[C@H]2C)cc1,-,-,-,-,-
O=C(c1cccc(F)c1)N1CC[C@@H]2[C@H]1c1cc(-c3ccccc3)ccc1N[C@@H]2CO,.,-,46,-,-
COc1ccc(NC(=O)C2CCCN(c3cnccn3)C2)c(OC)c1 (stereo unspecified),-,-,-,16,.
CO[C@@H]1CN(C)C(=O)c2ccc(NC(=O)NC(C)C)cc2OC[C@@H](C)N(CCC(F)(F)F)C[C@H]1C,-,-,-,-,-
COc1ccc(CN(C)C[C@@H]2OCCCC[C@H](C)Oc3ccc(NS(=O)(=O)c4ccc(F)cc4)cc3C(=O)N([C@@H](C)CO)C[C@H]2C)cc1,-,-,59.0,-,.
C[C@@H]1CCCCO[C@H](CN(C)C(=O)Nc2ccc(C(F)(F)F)cc2)[C@H](C)CN([C@H](C)CO)C(=O)c2cc(NS(=O)(=O)c3ccc(F)cc3)ccc2O1,-,-,71,-,.
C[C@@H]1CN([C@@H](C)CO)C(=O)c2cccc(NS(C)(=O)=O)c2O[C@@H]1CN(C)Cc1ccncc1,-,-,-,-,-
C[C@@H]1CN([C@H](C)CO)C(=O)c2cccc(NC(=O)C3CC3)c2O[C@H]1CN(C)Cc1ccccc1,-,-,-,-,-
COc1ccccc1-n1cc([C@@H]2C[C@H]3CN(c4ccccc4)C(=O)[C@]34CCCN24)cn1,.,-,-,-,.
CCCCCCCCCCCC1N=C(N)NC(CCCO)=C1C(=O)OC (stereo unspecified),.,44,-,-,-
C[C@@H]1CCCCO[C@H](CN(C)C(=O)Nc2ccc(C(F)(F)F)cc2)[C@@H](C)CN([C@H](C)CO)C(=O)c2cc(NC(=O)C3CCCCC3)ccc2O1,-,-,-,-,-
C[C@@H]1CN([C@H](C)CO)S(=O)(=O)c2ccc(C#Cc3ccccn3)cc2O[C@@H]1CN(C)Cc1cccc(F)c1,-,-,-,27,-
CCCNC(=O)N(C)C[C@H]1Oc2cc(C#CC(C)C)ccc2S(=O)(=O)N([C@H](C)CO)C[C@H]1C,-,-,-,-,-
C/C(CC(=O)Nc1ccc(Cl)c(Cl)c1)=N\NC(=O)Cc1ccccc1,.,-,51,-,.
Cc1ccc(C(=O)Nc2ccc3c(c2)OCO3)cc1Cl,-,-,-,-,.
C[C@@H]1CCCCO[C@@H](CN(C)C(=O)Nc2ccc3c(c2)OCO3)[C@@H](C)CN([C@@H](C)CO)C(=O)c2cc(NC(=O)Nc3cccc4ccccc34)ccc2O1,.,-,61,-,-
COc1ccc(S(=O)(=O)Nc2ccc3c(c2)C(=O)N([C@@H](C)CO)C[C@H](C)[C@@H](CN(C)C(=O)Nc2ccc(C(F)(F)F)cc2)OCCCC[C@H](C)O3)cc1,-,-,106.4,-,-
Cc1noc(C)c1NC(=O)Nc1ccc2c(c1)C(=O)N([C@H](C)CO)C[C@H](C)[C@@H](CN(C)Cc1ccc(Oc3ccccc3)cc1)O2,-,-,-,-,-
COc1ccc(NC(=O)Nc2ccc3c(c2)C(=O)N([C@H](C)CO)C[C@@H](C)[C@@H](CN(C)S(=O)(=O)c2ccc(F)cc2)O3)cc1,-,.,-,.,40.3
COCCNC(=O)C[C@H]1C[C@@H]2c3cc(NC(=O)Nc4ccc(C(F)(F)F)cc4)ccc3O[C@@H]2[C@H](CO)O1,-,-,-,-,-
Cc1cccc(Nc2ncnc3onc(-c4ccc(F)cc4)c23)c1C,-,-,-,16,-
SMILES,PglD inh,ERAP1 HTS inh,DENV2 CPE rescue,SIRT5 inh,E-sel inducer
CCCNC(=O)N1[C@H](CO)[C@H](c2ccccc2)C12CN(C(=O)CC1CC1)C2,.,-,-,-,-
CN(C(=O)C1CCC(=O)N(Cc2cccc(F)c2)C1)C1CCCCC1 (stereo unspecified),-,-,-,-,-
O=C(O)c1cc(N/N=C/c2ccc(N3CCOCC3)s2)ccc1Cl,-,-,-,36,.
COc1cc(F)cc(C2=CC(=O)C[C@H](c3ccc(F)cc3)C2)c1,-,-,26,.,-
CC1=C(C(=O)OCC(Br)(Br)Br)C(c2cccc([N+](=O)[O-])c2)NC(=O)N1CCCC(=O)O (stereo unspecified),-,-,-,23,-
C[C@@H]1CCCCO[C@@H](CN(C)C(=O)Nc2ccc(C(F)(F)F)cc2)[C@@H](C)CN([C@@H](C)CO)C(=O)c2cc(NC(=O)C3CCCCC3)ccc2O1,.,-,-,-,-
C[C@@H]1CCCCO[C@@H](CN(C)S(=O)(=O)c2ccccc2)[C@H](C)CN([C@@H](C)CO)C(=O)c2cc(NC(=O)CCCN(C)C)ccc2O1,-,-,26,-,-
COc1ccc(S(=O)(=O)N(C)C[C@@H]2Oc3cc(C4=CCCC4)ccc3S(=O)(=O)N([C@H](C)CO)C[C@H]2C)cc1,-,-,-,-,-
Cc1cc(NCc2ccccn2)n2nc(C)c(-c3ccc(Cl)cc3)c2n1,-,.,-,.,47
O=C(Cc1cccc(NC(=O)C2CCCN(C(=O)C3CCC3)C2)c1)Nc1cccc(C(=O)N2CCOCC2)c1 (stereo unspecified),-,.,-,-,-
C[C@H]1CCCCO[C@H](CN(C)C(=O)Nc2ccc(C(F)(F)F)cc2)[C@@H](C)CN([C@@H](C)CO)C(=O)c2cc(NC(=O)C3CCCCC3)ccc2O1,-,-,87,-,-
COc1ccc(OC)c(/C=C/C(=O)OCC(=O)Nc2nnc(-c3ccccc3)o2)c1,-,-,-,-,.
C[C@@H]1CN([C@@H](C)CO)C(=O)c2cc(NC(=O)Nc3ccc(F)cc3)ccc2O[C@@H]1CN(C)S(=O)(=O)c1cccs1,-,-,-,-,161
COc1ccc2c3c(n(C)c2c1)[C@@H](CO)N(C(=O)Nc1ccc(F)cc1)CC31CCN(C(=O)c2ccccc2F)CC1,.,-,40,-,-
O=C(O)c1ccccc1NS(=O)(=O)c1cccc(-n2sc3ccccc3c2=O)c1,-,99,-,-,.
Cc1cc(NC(=O)c2ccccc2F)n(C(C)(C)C)n1,-,.,-,.,34
CC(C)NC(=O)Nc1ccc2c(c1)C(=O)N([C@@H](C)CO)C[C@H](C)[C@@H](CN(C)C(=O)Nc1ccc3c(c1)OCO3)O2,-,-,21,-,-
CCCCCNC(=O)c1ccc2c(c1)ncn2-c1ccc(OC)cc1,-,-,-,-,-
O=C(O)c1ccccc1C(=O)Nc1n[nH]c(=S)s1,-,79,-,-,.
C[C@@H]1CCCCO[C@@H](CN(C)CC2CC2)[C@@H](C)CN([C@H](C)CO)C(=O)c2cc(NS(=O)(=O)c3ccc(Cl)cc3)ccc2O1,-,-,48,-,-
